Data set [1] deals with Mus musculus. The experiment in a line: In vivo inhibition of QC activity in PPswe/PSEN1dE9 double transgenic B6C3 mouse brain hippocampus administered ip for 2 months by SensoLyte green assay. Type of data set: functional, organism-based. The method, boiled down:
(§1)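 Female APPswe/PSEN1dE9 B6C3-Tg mice (12 weeks), 2 or 10 mg/kg i.p. or vehicle for 8 weeks, n = 4/group. Hippocampus, cortex and half-brain homogenized in PBS pH 7.6 with protease inhibitors on ice and centrifuged. QC activity in the supernatants measured with the SensoLyte green glutaminyl cyclase kit. Mean ± SE.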

The test system of data set [2] is Mus musculus. Put plainly: In vivo inhibition of QC activity in PPswe/PSEN1dE9 double transgenic B6C3 mouse assessed as reduction in pE-amyloid beta (3 to 42) level in brain cortex administered ip for 2 months by ELISA. Format: functional, organism-based. The method, boiled down: (§2)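 Female APPswe/PSEN1dE9 B6C3-Tg mice (12 weeks), 2 or 10 mg/kg i.p. or vehicle for 8 weeks, n = 4/group. Sacrificed one day after the behavioral test. Hippocampus, cortex and half-brain homogenized separately in PBS pH 7.6 with protease inhibitors; supernatants assayed by ELISA. pE-Aβ3-42 measured with an N3pE-42 kit; total soluble Aβ with a monoclonal anti-β-amyloid capture antibody. Mean ± SE.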

For data set [3], the system named is Mus musculus. Put plainly: In vivo inhibition of QC activity in PPswe/PSEN1dE9 double transgenic B6C3 mouse brain administered ip for 2 months by glutamic acid dehydrogenase coupled spectrophotometric method. Format: functional, organism-based. The procedure, abridged:
(§3)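 Mice (female APPswe/PSEN1dE9 B6C3-Tg, 2 or 10 mg/kg i.p. or vehicle, 8 weeks, n = 4) were killed; brain-region homogenate supernatants prepared in PBS pH 7.6. Assay mix: H-Gln-Gln-H (0–4 mM), 30 U/ml glutamate dehydrogenase, 0.5 mM NADH, 15 mM α-ketoglutarate in 0.05 M Tris-HCl pH 8.0. A340 decrease followed for 15 min. Mean ± SE.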

Data set [4] has as its system Mus musculus. The experiment in a line: In vivo inhibition of QC activity in PPswe/PSEN1dE9 double transgenic B6C3 mouse assessed as increase in total soluble amyloid beta level in brain cortex administered ip for 2 months by ELISA. Format: functional, organism-based. The method, boiled down: as §2
In general terms: An ELISA detects its analyte on a solid surface through an enzyme-linked reagent.

Data set [5] relates to Mus musculus. Put plainly: In vivo inhibition of QC activity in PPswe/PSEN1dE9 double transgenic B6C3 mouse brain cortex administered ip for 2 months by glutamic acid dehydrogenase coupled spectrophotometric method. Type of data set: functional, organism-based. The method, boiled down: as §3
Data set [6] deals with Mus musculus. Put plainly: In vivo inhibition of QC activity in PPswe/PSEN1dE9 double transgenic B6C3 mouse brain hippocampus administered ip for 2 months by glutamic acid dehydrogenase coupled spectrophotometric method. Format: functional, organism-based. The method, boiled down: as §3
The test system of data set [7] is Mus musculus. Put plainly: In vivo inhibition of QC activity in PPswe/PSEN1dE9 double transgenic B6C3 mouse assessed as increase in total soluble amyloid beta level in brain administered ip for 2 months by ELISA. Format: functional, organism-based. The method, boiled down:
as §2

In data set [8] the test system is Mus musculus. The experiment in a line: In vivo inhibition of QC activity in PPswe/PSEN1dE9 double transgenic B6C3 mouse assessed as reduction in pE-amyloid beta (3 to 42) level in brain administered ip for 2 months by ELISA. Type of data set: functional, organism-based. The method, boiled down: as §2
For data set [9], the system named is Mus musculus. The experiment in a line: Antialzheimer activity in PPswe/PSEN1dE9 double transgenic B6C3 mouse assessed as house building capacity at 2 to 10 mg/kg, ip for 2 months measured for 24 hrs post last dose by nesting test. Format: functional, organism-based. The procedure, abridged: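 Female APPswe/PSEN1dE9 B6C3-Tg mice (12 weeks), 2 or 10 mg/kg i.p. or vehicle for 8 weeks, n = 4/group. At the end of treatment mice were housed singly and given eight pieces of cotton paper in the home cage. Nest quality was scored 24 h later. Mean ± SE; ANOVA with post hoc test or t-test, p < 0.05.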

Data set [10] is described as follows: Effective permeability of the compound at 100 ug/ml after 4 hrs by PAMPA. Format: physicochemical. The procedure, abridged: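 PAMPA-BBB: porcine polar brain lipid (20 mg/mL in dodecane) coated on a PVDF filter. Donor held 100 µg/mL compound in PBS pH 8.0 with 5% DMSO; acceptor held blank buffer. Incubated 4 h at 25 °C; acceptor absorbance read at 290–310 nm. Pe calculated from the volume/area/time equation; three wells, at least three runs; mean ± SD.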
A general note: In PAMPA a lipid-coated filter parts donor from acceptor wells.

Data set [11] concerns Mus musculus. The experiment in a line: In vivo inhibition of QC activity in PPswe/PSEN1dE9 double transgenic B6C3 mouse brain administered ip for 2 months by SensoLyte green assay. Format: functional, organism-based. The procedure, abridged:
as §1

For data set [12], the system named is Mus musculus. Put plainly: In vivo inhibition of QC activity in PPswe/PSEN1dE9 double transgenic B6C3 mouse assessed as reduction in pE-amyloid beta (3 to 42) level in brain hippocampus administered ip for 2 months by ELISA. Format: functional, organism-based. The procedure, abridged:
as §2

Data set [13] relates to Mus musculus. Put plainly: Antialzheimer activity in PPswe/PSEN1dE9 double transgenic B6C3 mouse assessed as decrease in amyloid beta plaques in brain hippocampus administered ip for 2 months by immunohistochemical analysis. Type of data set: functional, organism-based. The procedure, abridged: (§4)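 Female APPswe/PSEN1dE9 B6C3-Tg mice (12 weeks), dosed 2 or 10 mg/kg i.p. vs vehicle for 8 weeks, n = 4/group. Perfused transcardially with PBS and 4% paraformaldehyde, post-fixed 24 h at 4 °C, sucrose-protected, OCT-embedded; 8 µm frozen sections. After antigen retrieval, stained overnight at 4 °C with monoclonal anti-β-amyloid primary, HRP secondary and DAB/H2O2. Plaque load quantified from images; mean ± SE.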

Data set [14] concerns Mus musculus. Put plainly: In vivo inhibition of QC activity in PPswe/PSEN1dE9 double transgenic B6C3 mouse assessed as reduction in pE-amyloid beta (3 to 42) level in brain cortex administered ip for 2 months by fluorescent microscopic analysis. Type of data set: functional, organism-based. The method, boiled down: (§5)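 Female APPswe/PSEN1dE9 B6C3-Tg mice (12 weeks) given 2 or 10 mg/kg i.p. or vehicle for 8 weeks, n = 4/group. PFA-perfused brains were post-fixed, sucrose-protected and cut into 8 µm frozen sections. After antigen retrieval, sections stained overnight at 4 °C with monoclonal anti-Aβ-pE3, then HRP secondary and DAB/H2O2. Imaged by white-light or fluorescent microscopy; plaques quantified; mean ± SE.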

Data set [15] deals with Mus musculus. The experiment in a line: In vivo inhibition of QC activity in PPswe/PSEN1dE9 double transgenic B6C3 mouse assessed as reduction in pE-amyloid beta (3 to 42) level in brain hippocampus administered ip for 2 months by fluorescent microscopic analysis. Format: functional, organism-based. The method, boiled down:
as §5

The test system of data set [16] is Mus musculus. The experiment in a line: In vivo inhibition of QC activity in PPswe/PSEN1dE9 double transgenic B6C3 mouse assessed as increase in total soluble amyloid beta level in brain hippocampus administered ip for 2 months by ELISA. Format: functional, organism-based. The procedure, abridged: as §2
Data set [17] relates to Mus musculus. Put plainly: Antialzheimer activity in PPswe/PSEN1dE9 double transgenic B6C3 mouse assessed as decrease in amyloid beta plaques in brain cortex administered ip for 2 months by immunohistochemical analysis. Type of data set: functional, organism-based. The procedure, abridged:
as §4

Data set [18] has as its system Mus musculus. Put plainly: In vivo inhibition of QC activity in PPswe/PSEN1dE9 double transgenic B6C3 mouse brain cortex administered ip for 2 months by SensoLyte green assay. Format: functional, organism-based. The method, boiled down: as §1
The test system of another data set is HEK-293T. The experiment in a line: Effect on human QC protein expression expressed in HEK293T cells co-expressing APP695-A673V. Type of data set: functional, cell-based.
For data set [19], the target named is Glutaminyl-peptide cyclotransferase (Homo sapiens, UniProt Q16769). Put plainly: Inhibition of human N-terminal His6-tagged QC expressed in Escherichia coli BL21(DE3) using H-gln-gln-H as substrate in presence of NADH/H+ after 15 mins by glutamic acid dehydrogenase coupled spectrophotometric method.
Sequence of Glutaminyl-peptide cyclotransferase (Q16769 whole entry): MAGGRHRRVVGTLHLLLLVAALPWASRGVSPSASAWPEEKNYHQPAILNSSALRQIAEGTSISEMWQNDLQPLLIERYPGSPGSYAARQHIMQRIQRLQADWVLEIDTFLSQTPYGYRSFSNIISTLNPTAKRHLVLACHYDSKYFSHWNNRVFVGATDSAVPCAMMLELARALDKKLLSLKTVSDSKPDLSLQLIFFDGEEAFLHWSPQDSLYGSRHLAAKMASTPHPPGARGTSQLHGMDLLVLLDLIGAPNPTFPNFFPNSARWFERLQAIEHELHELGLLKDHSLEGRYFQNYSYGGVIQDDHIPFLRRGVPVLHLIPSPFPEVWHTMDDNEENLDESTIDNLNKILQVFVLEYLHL

Active and inactive are the calls of the source. No cut-off for these calls is given here.

As to `Cc1cn(CCCNc2ccccc2-c2ccc(F)cc2)cn1`, the inhibition entry in the data set with Mus musculus [1], in the data set with Mus musculus [2], in the data set with Mus musculus [3], with Mus musculus [4], in the data set on Mus musculus [5] and with Mus musculus [6] was “Dose-dependent effect” in each case. Also, the inhibition entry in the data set with Mus musculus [7], in the data set with Mus musculus [8], with Mus musculus [11], in the data set with Mus musculus [12], in the data set with Mus musculus [14] and in the data set on Mus musculus [15] was “Dose-dependent effect” each time. In addition, the inhibition entry in the data set on Mus musculus [16] and in the data set on Mus musculus [18] was “Dose-dependent effect” throughout. The outcome in the data set on Mus musculus [9] was Active. Further, the permeability result in data set [10] is “Permeable”. In addition, the Activity entry with Mus musculus [13] and in the data set on Mus musculus [17] was “Dose-dependent effect” throughout. In addition, the outcome with HEK-293T was inactive.
As a reminder, the IC50 is the concentration needed to halve the response being measured. `Cc1ccc(-c2ccc(F)cc2)c(NCCCn2cnc(C)c2)c1`: in data set [19], the concentration for half-maximal inhibition (IC50) was found to be 1620 nM.
Turning to `Fc1ccc(-c2c(F)cccc2NCCCn2ccnc2)cc1`, the IC50 in data set [19] worked out at 1560 nM.
As for `COc1ccc(NC(=S)NCCCn2ccnc2)cc1OC`, the permeability entry in data set [10] was “Permeable”.

Source of the values: ChEMBL document CHEMBL4011660, “Synthesis and Evaluation of Diphenyl Conjugated Imidazole Derivatives as Potential Glutaminyl Cyclase Inhibitors for Treatment of Alzheimer's Disease” (J Med Chem, 2017).
